In ChEMBL document CHEMBL4270638, “Sulfonyl-containing phenyl-pyrrolyl pentane analogues: Novel non-secosteroidal vitamin D receptor modulators with favorable physicochemical properties, pharmacokinetic properties and anti-tumor activity” (Eur J Med Chem, 2018):
In brackets after ≈: the same amount, converted by molar mass.

Experiments:
[1] = system: BXPC-3; assay: Antiproliferative activity against human BxPC3 cells after 24 hrs by MTT assay; assay type: functional, cell-based; conditions: BXPC-3, 24 h
[2] = system: MCF7; assay: Antiproliferative activity against human MCF7 cells after 24 hrs by MTT assay; assay type: functional, cell-based; conditions: MCF7, 24 h
[3] = system: PC-3; assay: Antiproliferative activity against human PC3 cells after 24 hrs by MTT assay; assay type: functional, cell-based; conditions: PC-3, 24 h
[4] = Solubility of the compound in water at pH 7.4 by HPLC method; assay type: physicochemical
In short: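 Aqueous solubility measured at pH 7.4, with samples quantified by HPLC.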

[5] = Half life in rat liver microsomes in presence of NADPH by HPLC method; assay type: ADME, microsome
In short: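 Compounds incubated with rat liver microsomes plus NADPH. Remaining compound quantified by HPLC at 0, 5, 10, 20, 30, 45, 60 and 90 min, and half-life calculated.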

[6] = system: MCF7; assay: Cell cycle arrest in human MCF7 cells expressing scrambled siRNA assessed as accumulation at G0/G1 phase at 1 uM after 24 hrs by propidium iodide staining based flow cytometry (reference value: 49.28%); assay type: functional
[7] = system: MCF7; assay: Cell cycle arrest in human MCF7 cells expressing scrambled siRNA assessed as accumulation at G2/M phase at 1 uM after 24 hrs by propidium iodide staining based flow cytometry (reference value: 19.6%); assay type: functional
[8] = system: MCF7; assay: Cell cycle arrest in human MCF7 cells expressing scrambled siRNA assessed as accumulation at S phase at 1 uM after 24 hrs by propidium iodide staining based flow cytometry (reference value: 29.79%); assay type: functional
[9] = system: MCF7; assay: Cell cycle arrest in human MCF7 cells expressing VDR siRNA assessed as accumulation at G0/G1 phase at 1 uM after 24 hrs by propidium iodide staining based flow cytometry (reference value: 49.17%); assay type: functional
[10] = system: MCF7; assay: Cell cycle arrest in human MCF7 cells expressing VDR siRNA assessed as accumulation at G2/M phase at 1 uM after 24 hrs by propidium iodide staining based flow cytometry (reference value: 17.57%); assay type: functional
[11] = system: MCF7; assay: Cell cycle arrest in human MCF7 cells expressing VDR siRNA assessed as accumulation at S phase at 1 uM after 24 hrs by propidium iodide staining based flow cytometry (reference value: 32%); assay type: functional
[12] = system: MCF7; assay: Induction of apoptosis in human MCF7 cells expressing scrambled siRNA assessed as live cells at 1 uM after 24 hrs by Annexin-V-FITC/propidium iodide staining based flow cytometry (reference value: 97.93%); assay type: functional
[13] = system: MCF7; assay: Induction of apoptosis in human MCF7 cells expressing scrambled siRNA assessed as early apoptotic cells at 1 uM after 24 hrs by Annexin-V-FITC/propidium iodide staining based flow cytometry (reference value: 0.93%); assay type: functional
[14] = system: MCF7; assay: Induction of apoptosis in human MCF7 cells expressing scrambled siRNA assessed as late apoptotic cells at 1 uM after 24 hrs by Annexin-V-FITC/propidium iodide staining based flow cytometry (reference value: 0.98%); assay type: functional
[15] = system: MCF7; assay: Induction of apoptosis in human MCF7 cells expressing scrambled siRNA assessed as necrotic cells at 1 uM after 24 hrs by Annexin-V-FITC/propidium iodide staining based flow cytometry (reference value: 0.16%); assay type: functional
[16] = system: MCF7; assay: Induction of apoptosis in human MCF7 cells expressing VDR siRNA assessed as live cells at 1 uM after 24 hrs by Annexin-V-FITC/propidium iodide staining based flow cytometry (reference value: 98.35%); assay type: functional
[17] = system: MCF7; assay: Induction of apoptosis in human MCF7 cells expressing VDR siRNA assessed as early apoptotic cells at 1 uM after 24 hrs by Annexin-V-FITC/propidium iodide staining based flow cytometry (reference value: 0.49%); assay type: functional
[18] = system: MCF7; assay: Induction of apoptosis in human MCF7 cells expressing VDR siRNA assessed as late apoptotic cells at 1 uM after 24 hrs by Annexin-V-FITC/propidium iodide staining based flow cytometry (reference value: 1.01%); assay type: functional
[19] = system: MCF7; assay: Induction of apoptosis in human MCF7 cells expressing VDR siRNA assessed as necrotic cells at 1 uM after 24 hrs by Annexin-V-FITC/propidium iodide staining based flow cytometry (reference value: 0.15%); assay type: functional

Row | IC50 [1] | IC50 [2] | IC50 [3] | solubility [4] | half-life [5] | Compound | Activity [6] | Activity [7] | Activity [8] | Activity [9] | Activity [10] | Activity [11] | Activity [12] | Activity [13] | Activity [14] | Activity [15] | Activity [16] | Activity [17] | Activity [18] | Activity [19]
1 | 6.43 µM | 6.47 µM | 6.89 µM | 65 µg/mL (≈ 127 µM) | 34.9 min | CCn1c(C(=O)NCCN)ccc1C(CC)(CC)c1ccc(OCS(=O)(=O)c2ccccc2)c(C)c1 |  |  |  |  |  |  |  |  |  |  |  |  |  | 
2 | 4.11 µM | 4.64 µM | 9.54 µM | 198 µg/mL (≈ 418 µM) | 48.1 min | CCN(CC)CCNC(=O)c1cc(C(CC)(CC)c2ccc(OCSC)c(C)c2)cn1CC | 55.62% | 12.37% | 30.52% | 51.44% | 16.92% | 30.37% | 95.2% | 1.17% | 3.24% | 0.39% | 96.68% | 0.91% | 1.91% | 0.5%
3 | 6.27 µM | 4.68 µM | 7.13 µM | 117 µg/mL (≈ 207 µM) | 62.4 min | CCN(CC)CCNC(=O)c1ccc(C(CC)(CC)c2ccc(OCS(=O)(=O)c3ccccc3)c(C)c2)n1CC |  |  |  |  |  |  |  |  |  |  |  |  |  | 
4 | 5.67 µM | 4.9 µM | 2.23 µM | 25.6 µg/mL (≈ 47.8 µM) | 53.7 min | CCN(CC)CCNC(=O)c1ccc(C(CC)(CC)c2ccc(OCSc3ccccc3)c(C)c2)n1CC | 55.65% | 11.15% | 31.59% | 51.65% | 17.07% | 30.12% | 96.21% | 0.59% | 2.85% | 0.35% | 97.03% | 0.71% | 1.78% | 0.47%
